Measured values as given in ChEMBL document CHEMBL4834438, “Synthesis and Biological Activity of Triterpene-Coumarin Conjugates” (J Nat Prod, 2021).
Calls of active or inactive are those of the source. The calls are words filed in the database; no cut-off is given here.

How the values were obtained:
B16-F10 [1] = assay: Induction of apoptosis in mouse B16-F10 cells assessed as total apoptosis at IC50 concentrations measured after 72 hrs by Annexin V-FITC/Propidium iodide staining based FACS cytometry analysis; format: functional
Outline: (§1)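 Seeding in 24-well plates was 5 × 10^4 B16–F10, 6 × 10^4 HT29 or 15 × 10^4 Hep G2 per well, followed by 24 h growth. Cells were treated in triplicate for 72 h at the respective IC50. Harvested cells went into HEPES binding buffer (pH 7.4, 140 mM NaCl, 2.5 mM CaCl2), with Annexin V-FITC added for 15 min at room temperature in the dark, then PI just before FACScan. About 10 × 10^3 cells were counted per sample. Results are mean ± SEM, relative to untreated control.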

HepG2 [2] = assay: Induction of apoptosis in human HepG2 cells assessed as total apoptosis at IC50 concentrations measured after 72 hrs by Annexin V-FITC/Propidium iodide staining based FACS cytometry analysis; format: functional; outline: as §1
B16-F10 [3] = assay: Cell cycle arrest in mouse B16-F10 cells assessed as decrease in cells accumulation in S phase at IC50 concentrations measured after 72 hrs by Propidium iodide staining based FACS cytometry analysis; format: functional; set-up: scale not given: the % may be the effect or the level left
Outline: (§2)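 Cells were seeded in 24-well plates (5 × 10^4 B16–F10 or 6 × 10^4 HT29 per well) and grown 24 h in DMEM with 10% FCS and 2 mM glutamine at 37 °C, 5% CO2. They were then exposed 72 h at the cancer-line IC50, washed in PBS, trypsinized and taken up in TBS, then in Vindelov buffer (RNase, PI, pH 8). Cells were kept on ice and given extra PI before reading. About 10 × 10^3 cells were read per run by FACS at 488 nm. Three experiments, two replicates each, reported as mean ± SEM.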

HT-29 [4] = assay: Cell cycle arrest in human HT-29 cells assessed as decrease in cells accumulation in S phase at IC50 concentrations measured after 72 hrs by Propidium iodide staining based FACS cytometry analysis; format: functional; set-up: scale not given: the % may be the effect or the level left; outline: as §2
B16-F10 [5] = assay: Induction of mitochondrial membrane potential loss in mouse B16-F10 cells assessed as fluorescence intensity at IC50 concentration measured after 72 hrs by rhodamine 123 staining based FACScan flow cytometry; format: functional, cell-based
Outline: (§3)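 The medium was then renewed with dihydrorhodamine, which oxidizes to Rh123, for 1 h at 37 °C in 5% CO2. Cells were washed and resuspended in PBS, and fluorescence was read by FACScan (excitation 500, emission 536 nm). Three experiments, two replicates each, reported as mean ± SEM.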

HT-29 [6] = assay: Induction of mitochondrial membrane potential loss in human HT-29 cells assessed as fluorescence intensity at IC50 concentration measured after 72 hrs by rhodamine 123 staining based FACScan flow cytometry; format: functional, cell-based; outline: as §3
HepG2 [7] = assay: Induction of mitochondrial membrane potential loss in human HepG2 cells assessed as fluorescence intensity at IC50 concentration measured after 72 hrs by rhodamine 123 staining based FACScan flow cytometry; format: functional, cell-based; outline: as §3
B16-F10 [8] = assay: Induction of apoptosis in mouse B16-F10 cells assessed as necrotic cells at IC50 concentrations measured after 72 hrs by Annexin V-FITC/Propidium iodide staining based FACS cytometry analysis; format: functional; outline: as §1
HT-29 [9] = assay: Induction of apoptosis in human HT-29 cells assessed as necrotic cells at IC50 concentrations measured after 72 hrs by Annexin V-FITC/Propidium iodide staining based FACS cytometry analysis; format: functional; outline: as §1
HepG2 [10] = assay: Induction of apoptosis in human HepG2 cells assessed as necrotic cells at IC50 concentrations measured after 72 hrs by Annexin V-FITC/Propidium iodide staining based FACS cytometry analysis; format: functional; outline: as §1
B16-F10 [11] = assay: Cell cycle arrest in mouse B16-F10 cells assessed as increase in cells accumulation in G0/G1 phase at IC50 concentrations measured after 72 hrs by Propidium iodide staining based FACS cytometry analysis; format: functional; outline: as §2
HT-29 [12] = assay: Cell cycle arrest in human HT-29 cells assessed as increase in cells accumulation in G0/G1 phase at IC50 concentrations measured after 72 hrs by Propidium iodide staining based FACS cytometry analysis; format: functional; outline: as §2
HT-29 [13] = assay: Induction of apoptosis in human HT-29 cells assessed as total apoptosis at IC50 concentrations measured after 72 hrs by Annexin V-FITC/Propidium iodide staining based FACS cytometry analysis; format: functional; outline: as §1

## CC1(C)CC[C@]2(C(=O)NCCCNC(=O)Cc3cc(=O)oc4cc(O)ccc34)CC[C@]3(C)C(=CC[C@@H]4[C@@]5(C)C[C@@H](O)[C@H](O)C(C)(C)[C@@H]5CC[C@]43C)[C@@H]2C1
B16-F10 [1]
  Activity: 85%
HepG2 [2]
  Activity: 40%
B16-F10 [3]
  Activity: 10%
HT-29 [4]
  Activity: 10%
B16-F10 [5]
  Activity: inactive
HT-29 [6]
  Activity: inactive
HepG2 [7]
  Activity: Active
B16-F10 [8]
  Activity: 5%
HT-29 [9]
  Activity: 5%
HepG2 [10]
  Activity: 5%

## CC1(C)CC[C@]2(C(=O)NCCCNC(=O)c3cc4ccccc4oc3=O)CC[C@]3(C)C(=CC[C@@H]4[C@@]5(C)C[C@@H](O)[C@H](O)C(C)(C)[C@@H]5CC[C@]43C)[C@@H]2C1
B16-F10 [11]
  Activity: inactive
B16-F10 [3]
  Activity: 10%
HT-29 [12]
  Activity: inactive
HT-29 [4]
  Activity: 10%
B16-F10 [5]
  Activity: inactive
HT-29 [6]
  Activity: inactive
HepG2 [7]
  Activity: Active
B16-F10 [8]
  Activity: 5%
HT-29 [9]
  Activity: 5%
HepG2 [10]
  Activity: 5%

## CC1(C)CC[C@]2(C(=O)NCCCNC(=O)/C=C/c3ccc(O)cc3)CC[C@]3(C)C(=CC[C@@H]4[C@@]5(C)C[C@@H](O)[C@H](O)C(C)(C)[C@@H]5CC[C@]43C)[C@@H]2C1
B16-F10 [1]
  Activity: 40%
HT-29 [13]
  Activity: 40%
HepG2 [2]
  Activity: 76%
B16-F10 [3]
  Activity: 10%
HT-29 [4]
  Activity: 10%
B16-F10 [5]
  Activity: inactive
HT-29 [6]
  Activity: inactive
HepG2 [7]
  Activity: Active
B16-F10 [8]
  Activity: 5%
HT-29 [9]
  Activity: 5%
HepG2 [10]
  Activity: 5%

## CC1(C)CC[C@]2(C(=O)O)CC[C@]3(C)C(=CC[C@@H]4[C@@]5(C)C[C@@H](OC(=O)c6cc7ccccc7oc6=O)[C@H](OC(=O)c6cc7ccccc7oc6=O)C(C)(C)[C@@H]5CC[C@]43C)[C@@H]2C1
HT-29 [13]
  Activity: 58%
HepG2 [2]
  Activity: 40%
B16-F10 [3]
  Activity: 10%
HT-29 [4]
  Activity: 10%
B16-F10 [5]
  Activity: inactive
HT-29 [6]
  Activity: inactive
HepG2 [7]
  Activity: Active
B16-F10 [8]
  Activity: 5%
HT-29 [9]
  Activity: 5%
HepG2 [10]
  Activity: 5%
